≈ marks a conversion by molar mass, not a printed value.
Experiments:
[1] = Plasma concentration in cPP-induced feeding Sprague-Dawley rat model at 1 mg/kg, po after 1 hr; assay type: ADME, organism-based; design: dose 1 mg/kg, route oral
Summary of the method: (§1)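 Satellite animals from the cPP feeding study dosed orally at 0.1, 1 or 10 mg/kg; plasma (ng/mL) and brain (ng/g) levels measured 1 h after dosing.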

[2] = Plasma concentration in cPP-induced feeding Sprague-Dawley rat model at 0.1 mg/kg, po after 1 hr; assay type: ADME, organism-based; design: dose 0.1 mg/kg, route oral; summary of the method: as §1
Liver microsomes [3] = experiment: Intrinsic clearance in human liver microsomes at 1 uM by LC/MS analysis; assay type: ADME, Microsome
Summary of the method: (§2)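 Compound incubated with human or rat liver microsomes; reaction quenched with acetonitrile, centrifuged, and remaining drug in supernatant measured by LC/MS to estimate T1/2, from which intrinsic clearance was derived.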

[4] = Absolute oral bioavailability in Sprague-Dawley rat at 2 mg/kg after 24 hrs wash out period by HPLC analysis; assay type: ADME, organism-based; details: in vivo
Summary of the method: (§3)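 Male Sprague-Dawley rats (200–250 g), jugular and carotid artery cannulated; compound dissolved in 20% beta cyclodextrin, pH adjusted with methane sulfonic acid. Serial blood sampled at 12 time points over 24 h post dose by automated sampler; plasma from centrifugation analysed by HPLC; PK parameters by non-compartmental analysis of plasma concentration–time profile.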

[5] = Protein binding in human; assay type: ADME, organism-based; details: plasma, read-out: PB (converted)
Cytochrome P450 3A4 = Cytochrome P450 3A4 (Homo sapiens, UniProt P08684); experiment: Inhibition of CYP3A4; assay type: ADME
[6] = Tmax in Sprague-Dawley rat plasma at 2 mg/kg, po and 1 mg/kg, iv after 24 hrs wash out period by HPLC analysis; assay type: ADME, organism-based; summary of the method: as §3
Cytochrome P450 1A2 = target: T1, Cytochrome P450 1A2 (Homo sapiens, UniProt P05177); experiment: Inhibition of CYP1A2; assay type: ADME
T1 sequence (P05177 whole entry): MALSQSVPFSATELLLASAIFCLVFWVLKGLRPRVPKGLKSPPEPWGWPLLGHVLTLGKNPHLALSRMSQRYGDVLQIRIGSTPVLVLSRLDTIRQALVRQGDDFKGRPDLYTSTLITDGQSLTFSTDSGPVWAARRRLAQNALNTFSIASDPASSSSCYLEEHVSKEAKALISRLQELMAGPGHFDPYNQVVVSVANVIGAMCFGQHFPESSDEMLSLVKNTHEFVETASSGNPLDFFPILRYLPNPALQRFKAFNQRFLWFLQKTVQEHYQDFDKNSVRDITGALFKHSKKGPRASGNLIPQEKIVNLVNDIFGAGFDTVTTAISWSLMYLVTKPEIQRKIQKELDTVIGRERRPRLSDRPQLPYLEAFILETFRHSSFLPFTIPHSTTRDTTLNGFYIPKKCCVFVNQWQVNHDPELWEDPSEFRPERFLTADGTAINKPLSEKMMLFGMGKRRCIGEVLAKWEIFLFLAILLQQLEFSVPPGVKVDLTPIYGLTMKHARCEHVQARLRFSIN

Plasma [7] = experiment: Plasma concentration in Sprague-Dawley rat assessed as 2-(5-chloro-1H-indol-1-yl)-N-(4-((propan-2 ylsulfonamido)methyl)cyclohexyl)acetamide level at 10 mg/kg, po after 1 hr by LC-MS/MS analysis; assay type: ADME, organism-based; design: dose 10 mg/kg, route oral; details: in vivo
Summary of the method: (§4)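 Male Sprague-Dawley rats (300–350 g), femoral artery cannulated; single 10 mg/kg oral dose in an appropriate vehicle, N = 3. Blood taken predose, 1, 2 and 4 h; brains then collected and stored at -80 °C. Equal portions of plasma or homogenized brain from the three rats pooled per time point, protein precipitated, quantified by LC/MS/MS.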

[8] = Volume of distribution at steady state in Sprague-Dawley rat plasma at 2 mg/kg, po and 1 mg/kg, iv after 24 hrs wash out period by HPLC analysis; assay type: ADME, organism-based; details: read-out: Vdss; summary of the method: as §3
Rattus norvegicus = experiment: Antiobesity activity in po dosed cPP-induced feeding Sprague-Dawley rat model assessed as reduction in food intake measured 1 hr post cpp challenge; assay type: functional
Summary of the method: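 Rats pretreated orally at 0.1, 1 or 10 mg/kg (vehicle 20% cyclodextrin) 1 h before intracerebroventricular infusion of Y5-selective peptide agonist cPP, 0.6 nmol in normal saline; food intake recorded, n = 7–14 per group.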

[9] = Cmax in Sprague-Dawley rat plasma at 2 mg/kg, po and 1 mg/kg, iv after 24 hrs wash out period by HPLC analysis; assay type: ADME, organism-based; summary of the method: as §3
[10] = Drug uptake in cPP-induced feeding Sprague-Dawley rat model brain at 1 mg/kg, po after 1 hr; assay type: ADME, organism-based; design: dose 1 mg/kg, route oral; details: read-out: Drug uptake; summary of the method: as §1
Brain [11] = experiment: Drug uptake in Sprague-Dawley rat brain assessed as 2-(5-chloro-1H-indol-1-yl)-N-(4-((propan-2-ylsulfonamido)methyl)cyclohexyl)acetamide level at 10 mg/kg, po after 1 hr by LC-MS/MS analysis; assay type: ADME, organism-based; design: dose 10 mg/kg, route oral; details: in vivo, read-out: Drug uptake; summary of the method: as §4
[12] = Solubility of the compound at pH 7.4; assay type: physicochemical; details: buffer
[13] = Drug uptake in cPP-induced feeding Sprague-Dawley rat model brain at 0.1 mg/kg, po after 1 hr; assay type: ADME, organism-based; design: dose 0.1 mg/kg, route oral; details: read-out: Drug uptake; summary of the method: as §1
Liver microsomes [14] = experiment: Intrinsic clearance in rat liver microsomes at 1 uM by LC/MS analysis; assay type: ADME, Microsome; summary of the method: as §2
[15] = Plasma concentration in cPP-induced feeding Sprague-Dawley rat model at 10 mg/kg, po after 1 hr; assay type: ADME, organism-based; design: dose 10 mg/kg, route oral; summary of the method: as §1
Cytochrome P450 2C8 = target: T2, Cytochrome P450 2C8 (Homo sapiens, UniProt P10632); experiment: Inhibition of CYP2C8; assay type: ADME
T2 sequence (P10632 whole entry): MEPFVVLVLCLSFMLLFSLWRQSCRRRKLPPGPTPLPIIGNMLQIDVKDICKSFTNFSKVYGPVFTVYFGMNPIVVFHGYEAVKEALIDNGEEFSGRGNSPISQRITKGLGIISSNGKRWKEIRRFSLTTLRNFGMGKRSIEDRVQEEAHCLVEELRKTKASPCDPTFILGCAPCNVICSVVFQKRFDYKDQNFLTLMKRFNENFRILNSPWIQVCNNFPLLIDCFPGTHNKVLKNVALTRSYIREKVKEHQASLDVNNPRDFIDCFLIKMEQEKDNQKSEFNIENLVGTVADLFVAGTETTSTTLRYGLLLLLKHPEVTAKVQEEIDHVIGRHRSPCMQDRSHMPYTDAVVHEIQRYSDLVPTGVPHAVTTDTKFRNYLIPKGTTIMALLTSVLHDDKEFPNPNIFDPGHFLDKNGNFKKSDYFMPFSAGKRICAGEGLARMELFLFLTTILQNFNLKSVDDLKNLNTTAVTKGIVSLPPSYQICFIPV

Brain [16] = experiment: Drug uptake in Sprague-Dawley rat brain at 10 mg/kg, po by LC-MS/MS analysis; assay type: ADME, organism-based; design: dose 10 mg/kg, route oral; details: in vivo, read-out: Drug uptake; summary of the method: as §4
[17] = Half life in Sprague-Dawley rat plasma at 2 mg/kg, po and 1 mg/kg, iv after 24 hrs wash out period by HPLC analysis; assay type: ADME, organism-based; summary of the method: as §3
[18] = Clearance in Sprague-Dawley rat blood at 2 mg/kg, po and 1 mg/kg, iv after 24 hrs wash out period by HPLC analysis; assay type: ADME, organism-based; details: whole blood; summary of the method: as §3
Plasma [19] = experiment: Plasma concentration in Sprague-Dawley rat at 10 mg/kg, po by LC-MS/MS analysis; assay type: ADME, organism-based; design: dose 10 mg/kg, route oral; details: in vivo; summary of the method: as §4
[20] = Drug uptake in cPP-induced feeding Sprague-Dawley rat model brain at 10 mg/kg, po after 1 hr; assay type: ADME, organism-based; design: dose 10 mg/kg, route oral; details: read-out: Drug uptake; summary of the method: as §1
[21] = Clearance in Sprague-Dawley rat plasma at 2 mg/kg, po and 1 mg/kg, iv after 24 hrs wash out period by HPLC analysis; assay type: ADME, organism-based; summary of the method: as §3
[22] = target: T3, Neuropeptide Y receptor type 5 (Homo sapiens, UniProt Q15761); experiment: Displacement of [125I]peptide YY from human NPY5 receptor
T3 sequence (Q15761 whole entry): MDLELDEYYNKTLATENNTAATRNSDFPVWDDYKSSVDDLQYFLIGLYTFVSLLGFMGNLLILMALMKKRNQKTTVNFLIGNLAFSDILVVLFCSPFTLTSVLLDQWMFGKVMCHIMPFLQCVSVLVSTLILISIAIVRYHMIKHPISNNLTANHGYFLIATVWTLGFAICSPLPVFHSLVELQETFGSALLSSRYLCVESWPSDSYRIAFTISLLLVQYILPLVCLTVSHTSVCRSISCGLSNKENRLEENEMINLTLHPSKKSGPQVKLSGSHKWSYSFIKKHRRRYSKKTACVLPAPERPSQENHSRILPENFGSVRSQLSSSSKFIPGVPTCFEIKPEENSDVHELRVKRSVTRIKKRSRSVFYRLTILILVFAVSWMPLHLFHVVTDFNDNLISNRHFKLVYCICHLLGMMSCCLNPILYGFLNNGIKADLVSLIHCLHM

Cytochrome P450 2C19 = Cytochrome P450 2C19 (Homo sapiens, UniProt P33261); experiment: Inhibition of CYP2C19; assay type: ADME
Cytochrome P450 2D6 = Cytochrome P450 2D6 (Homo sapiens, UniProt P10635); experiment: Inhibition of CYP2D6; assay type: ADME
[23] = Lipophilicity, log D of the compound at pH 7.4; assay type: physicochemical; details: buffer

Chain of Cytochrome P450 3A4 (P08684 whole entry): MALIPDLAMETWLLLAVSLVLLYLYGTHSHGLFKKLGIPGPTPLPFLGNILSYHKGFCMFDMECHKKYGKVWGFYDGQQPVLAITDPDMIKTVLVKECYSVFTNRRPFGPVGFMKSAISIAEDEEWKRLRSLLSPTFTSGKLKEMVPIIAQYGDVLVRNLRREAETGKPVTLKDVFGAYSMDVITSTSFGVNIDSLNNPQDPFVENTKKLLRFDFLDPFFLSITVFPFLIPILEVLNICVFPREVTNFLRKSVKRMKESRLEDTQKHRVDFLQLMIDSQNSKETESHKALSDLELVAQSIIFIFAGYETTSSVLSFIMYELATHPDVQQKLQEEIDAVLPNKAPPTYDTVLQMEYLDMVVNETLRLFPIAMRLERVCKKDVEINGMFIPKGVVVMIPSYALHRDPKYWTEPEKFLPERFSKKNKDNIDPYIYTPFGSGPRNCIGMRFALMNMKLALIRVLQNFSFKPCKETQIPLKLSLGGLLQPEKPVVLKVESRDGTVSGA
Chain of Cytochrome P450 2C19 (P33261 whole entry): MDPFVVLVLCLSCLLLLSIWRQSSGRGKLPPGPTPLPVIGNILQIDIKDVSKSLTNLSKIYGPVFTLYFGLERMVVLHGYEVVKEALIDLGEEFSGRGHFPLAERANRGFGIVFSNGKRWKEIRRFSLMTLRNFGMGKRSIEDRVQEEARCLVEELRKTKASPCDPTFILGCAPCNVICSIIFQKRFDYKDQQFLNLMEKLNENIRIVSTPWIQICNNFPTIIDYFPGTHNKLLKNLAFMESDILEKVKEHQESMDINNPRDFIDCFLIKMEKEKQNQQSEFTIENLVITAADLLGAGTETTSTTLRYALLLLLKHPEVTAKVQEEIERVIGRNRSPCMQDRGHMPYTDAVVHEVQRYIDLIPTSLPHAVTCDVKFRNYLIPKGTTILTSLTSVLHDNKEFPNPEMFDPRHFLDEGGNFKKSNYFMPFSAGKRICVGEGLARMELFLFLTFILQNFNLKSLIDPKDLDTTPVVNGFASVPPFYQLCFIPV
Chain of Cytochrome P450 2D6 (P10635 whole entry): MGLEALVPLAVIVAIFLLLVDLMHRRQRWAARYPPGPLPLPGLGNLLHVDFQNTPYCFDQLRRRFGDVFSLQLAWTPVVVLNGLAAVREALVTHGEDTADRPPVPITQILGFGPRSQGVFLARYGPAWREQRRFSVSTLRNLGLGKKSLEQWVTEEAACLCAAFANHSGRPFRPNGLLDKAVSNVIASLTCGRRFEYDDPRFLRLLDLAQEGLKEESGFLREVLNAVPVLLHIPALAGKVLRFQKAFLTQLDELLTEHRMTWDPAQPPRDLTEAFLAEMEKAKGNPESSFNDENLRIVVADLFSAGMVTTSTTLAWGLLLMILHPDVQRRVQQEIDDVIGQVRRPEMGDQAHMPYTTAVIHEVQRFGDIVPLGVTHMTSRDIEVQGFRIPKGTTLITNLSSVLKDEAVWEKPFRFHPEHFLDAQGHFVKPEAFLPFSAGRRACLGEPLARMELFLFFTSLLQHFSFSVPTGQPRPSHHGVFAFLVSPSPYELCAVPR

Work on `CC(C)S(=O)(=O)NC[C@H]1CC[C@H](NC(=O)Cn2ccc3cc(Cl)ccc32)CC1` yielded a concentration at 1 h [1] of 613 ng/mL, a concentration at 1 h [2] of 84 ng/mL and a CLH (Liver microsomes [3]) of 1.9 L/min. For the same compound, the bioavailability [4] was 79%, the fraction unbound [5] was 0.004 and the “inhibition (INH)” value (Cytochrome P450 3A4) was “Not Active”. The Tmax [6] was 2 h, the “inhibition (INH)” value (Cytochrome P450 1A2) was “Not Active” and the concentration (Plasma [7]) was 8010 nM. The Vd [8] was 2.8 L/kg, the Activity (Rattus norvegicus) was “Dose-dependent effect” and the minimal effective dose (Rattus norvegicus; read-out: MED) was 0.1 mg/kg. For the same compound, the Cmax [9] was 480 ng/mL, the concentration at 1 h [10] was 38 ng/g and the concentration (Brain [11]) was 641 nM. It also gave a solubility [12] of 160 µM (≈ 68.2 µg/mL), a concentration at 1 h [13] of 6 ng/g and a CLH (Liver microsomes [14]) of 11 mL/min. For the same compound, the concentration at 1 h [15] was 1260 ng/mL, the “inhibition (INH)” value (Cytochrome P450 2C8) was “Not Active” and the concentration (Brain [16]) was 54 nM. For the same compound, the half-life [17] was 7.2 h, the clearance [18] was 15 mL/min/kg and the concentration (Plasma [19]) was 751 nM. The concentration at 1 h [20] was 132 ng/g, the clearance [21] was 10 mL/min/kg and the Ki [22] was 0.3 nM. The “inhibition (INH)” value (Cytochrome P450 2C19) was “Not Active”, the “inhibition (INH)” value (Cytochrome P450 2D6) was “Not Active” and the logD [23] was 1.2.
